Reference: ChEMBL document CHEMBL1139846, “New fluorescent 2-phenylindolglyoxylamide derivatives as probes targeting the peripheral-type benzodiazepine receptor: design, synthesis, and biological evaluation” (J Med Chem, 2007)
Calls of active or inactive are those of the source. The calls are words filed in the database; no cut-off is given here.

Experiments:
[1] = target: Translocator protein (Rattus norvegicus) (UniProt P16257); test: Displacement of 2-(2-(4-fluorophenyl)-1H-indol -3-yl)-N-(6-(7-nitrobenzo[c][1, 2,5]oxadiazol-4-ylamino)hexyl )-2-oxoacetamide from peripheral type benzodiazepine receptor in rat C6 glioma cells at 50 uM; type: cell-based
Sequence of Translocator protein (Rattus norvegicus) (P16257 whole entry, looked up): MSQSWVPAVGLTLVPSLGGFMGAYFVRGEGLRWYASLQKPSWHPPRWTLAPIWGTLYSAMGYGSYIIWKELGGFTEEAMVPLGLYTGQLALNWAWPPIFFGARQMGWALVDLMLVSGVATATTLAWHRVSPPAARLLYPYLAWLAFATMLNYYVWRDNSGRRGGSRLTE
Procedure, shortened: (§1)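 Subconfluent rat C6 glioma cells in DMEM preincubated 30 min with PK 11195 or Ip (10 µM to 100 µM range), then stained with fluorescent PBR ligand at final 10 µM in culture medium, 30 min, 37 °C, 5% CO2. PBS wash, 4% paraformaldehyde fixation, fluorescence microscopy; displacement of cytoplasmic (mitochondrial) staining judged visually.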

[2] = target: Translocator protein (Rattus norvegicus) (UniProt P16257); test: Displacement of 2-(2-(4-fluorophenyl)-1H-indol -3-yl)-N-(6-(7-nitrobenzo[c][1, 2,5]oxadiazol-4-ylamino)hexyl )-2-oxoacetamide from peripheral type benzodiazepine receptor in rat C6 glioma cells at 10 uM; type: cell-based; procedure, shortened: as §1
[3] = tested on: GABA-A receptor / central benzodiazepine receptor (Rattus norvegicus); test: Displacement of [3H]flumazenil from central benzodiazepine receptor in rat cerebral cortex membranes at 10 uM; settings: Membrane
[4] = target: Translocator protein (Rattus norvegicus, UniProt P16257); test: Displacement of [3H]PK 11195 from peripheral-type benzodiazepine receptor in rat kidney mitochondrial membranes; type: cell membranes, Membrane
Sequence of Translocator protein (P16257 whole entry, looked up): as above

With `CCCCCCN(CCCCCC)C(=O)C(=O)c1c(-c2ccc(F)cc2)[nH]c2ccccc12` as the compound, how does the Activity [1] read?
Its Activity is “Active”.

What about the Activity [2] of the same compound?
The Activity was “Active”.

`O=C(NCCCCNc1ccc([N+](=O)[O-])c2nonc12)C(=O)c1c(-c2ccccc2)[nH]c2ccccc12` was tested. Which inhibition [3] did it give?
The inhibition was under 10%.

And the Ki [4]?
Its Ki is 0.042 µM.

Which Activity [2] does the source give for `CCC(C)N(C)C(=O)c1cc2ccccc2c(-c2ccccc2Cl)n1` (stereo unspecified) here?
The Activity was “Active”.

With `O=C(NCCCCCCNc1ccc([N+](=O)[O-])c2nonc12)C(=O)c1c(-c2ccccc2)[nH]c2ccccc12` as the compound, how does the inhibition [3] read?
The inhibition was under 10%.

With `O=C(NCCNc1ccc([N+](=O)[O-])c2[n-][o+]nc12)C(=O)c1c(-c2ccc(F)cc2)[nH]c2ccccc12` as the compound, how does the Ki [4] read?
Its Ki is 0.835 µM.

How did the inhibition [3] turn out when `O=C(NCCNc1ccc([N+](=O)[O-])c2nonc12)C(=O)c1c(-c2ccc(F)cc2)[nH]c2ccccc12` was run?
Its inhibition is under 10%.

`O=C(NCCCCNc1ccc([N+](=O)[O-])c2nonc12)C(=O)c1c(-c2ccc(F)cc2)[nH]c2ccccc12` was tested. Which inhibition [3] did it give?
The inhibition was under 10%.

And the Ki [4]?
The Ki was 0.023 µM.

`O=C(NCCNc1ccc([N+](=O)[O-])c2nonc12)C(=O)c1c(-c2ccccc2)[nH]c2ccccc12` was tested. Which inhibition [3] did it give?
Its inhibition is under 10%.

And the Ki [4]?
The Ki was 0.994 µM.

With `CCCN(CCC)C(=O)Cc1c(-c2ccc(Cl)cc2)nc2ccc(Cl)cn12` [ALPIDEM] as the compound, how does the Ki [4] read?
The Ki was 0.0005 µM.

How did the inhibition [3] turn out when `O=C(NCCCCCCNc1ccc([N+](=O)[O-])c2nonc12)C(=O)c1c(-c2ccc(F)cc2)[nH]c2ccccc12` was run?
Its inhibition is under 10%.

And the Ki [4]?
The Ki was 0.012 µM.

`O=C(NCCCCCCNc1ccc([N+](=O)[O-])c2[n-][o+]nc12)C(=O)c1c(-c2ccccc2)[nH]c2ccccc12` was tested. Which Ki [4] did it give?
The Ki was 0.017 µM.
